pIC50: −log10 of the molar value.
Target: Sodium-dependent serotonin transporter (Rattus norvegicus, UniProt P31652)
Test: Inhibition of SERT-mediated serotonin uptake in rat synaptosomes
How it was run: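 Synaptosomes prepared from rat brain homogenate. Each compound was run in both the release assay and the uptake-inhibition assay to classify it as a releasing substrate or an uptake inhibitor. Dose-response curves were then completed only for the assigned activity. Values are means ± SD from N = 3 experiments, each performed in triplicate.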

Sequence of Sodium-dependent serotonin transporter (P31652 whole entry): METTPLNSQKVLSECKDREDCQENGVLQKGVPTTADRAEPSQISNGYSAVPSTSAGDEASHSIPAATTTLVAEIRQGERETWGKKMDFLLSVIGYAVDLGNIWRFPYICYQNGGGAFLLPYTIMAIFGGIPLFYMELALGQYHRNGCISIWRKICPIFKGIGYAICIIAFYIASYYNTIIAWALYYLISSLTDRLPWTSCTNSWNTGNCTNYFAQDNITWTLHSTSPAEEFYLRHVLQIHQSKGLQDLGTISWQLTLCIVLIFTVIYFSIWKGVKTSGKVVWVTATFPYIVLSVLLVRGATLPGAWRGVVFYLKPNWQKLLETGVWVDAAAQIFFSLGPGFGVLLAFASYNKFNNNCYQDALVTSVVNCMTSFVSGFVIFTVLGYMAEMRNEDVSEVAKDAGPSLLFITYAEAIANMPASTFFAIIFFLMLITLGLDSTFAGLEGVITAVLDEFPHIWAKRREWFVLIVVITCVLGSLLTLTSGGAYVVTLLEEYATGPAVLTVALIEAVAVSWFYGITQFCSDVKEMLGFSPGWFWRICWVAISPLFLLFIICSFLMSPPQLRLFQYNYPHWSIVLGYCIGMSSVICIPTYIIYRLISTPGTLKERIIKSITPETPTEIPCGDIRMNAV

CC(NC1CC1)C(=O)c1cccc(Cl)c1 (stereo unspecified) [2-(N-Cyclopropylamino)-3-chloropropiophenone]
pIC50: 5.50
